Results taken from ChEMBL document CHEMBL3588830, “Indole Alkaloids from Chaetomium globosum” (J Nat Prod, 2015).
Activity calls are given as the source filed them. No cut-off for these calls is given here.

Key:
Escherichia coli = test: Antimicrobial activity against Escherichia coli 1.044 assessed as inhibition of microbial growth incubated at 37 degC for 24 hrs; format: functional; conditions: Escherichia coli, 1.044, 24 h
How it was run: (§1)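 MIC by tube broth dilution in MHB. Samples were dissolved in DMSO, with final DMSO no more than 5% (v/v). Final dilutions ran from 50 to 0.19 μg/mL, with final bacteria at 1 × 10^8 CFU/mL. Tubes were incubated at 37 °C for 24 h. MIC was taken as the lowest concentration inhibiting visible growth.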

[1] = Antioxidative activity assessed as superoxide anion radical scavenging activity at 90.9 uM; format: physicochemical
[2] = Antioxidative activity assessed as DPPH radical scavenging activity at 93.9 uM; format: physicochemical
[3] = Antioxidative activity assessed as ABTS cation radical scavenging activity at 108.3 uM; format: physicochemical
Bacillus subtilis = test: Antimicrobial activity against Bacillus subtilis 1.079 assessed as inhibition of microbial growth incubated at 37 degC for 24 hrs; format: functional; conditions: Bacillus subtilis, 1.079, 24 h; how it was run: as §1
[4] = Antioxidative activity assessed as superoxide anion radical scavenging activity at 61.3 uM; format: physicochemical
[5] = Antioxidative activity assessed as ABTS cation radical scavenging activity; format: physicochemical
Saccharomyces cerevisiae [6] = test: Antimicrobial activity against Saccharomyces cerevisiae assessed as inhibition of microbial growth up to 100 ug/mL incubated at 31 degC for 72 hrs; format: functional, organism-based
How it was run: (§2)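 Oxford cup diffusion on agar plates of potato extract 20% (w/v, boiled 20 min), dextrose 20.0 g/L and agar 17 g/L, inoculated with the test fungus. Plates were incubated at 31 °C for 72 h.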

Fusarium graminearum [7] = test: Antimicrobial activity against Fusarium graminearum assessed as inhibition of microbial growth up to 100 ug/mL incubated at 31 degC for 72 hrs; format: functional, organism-based
How it was run: (§3)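 Oxford cup diffusion assay on agar plates of potato extract 20% (w/v, boiled 20 min), dextrose 20.0 g/L and agar 17 g/L, seeded with the fungal strain. Plates incubated at 31 °C for 72 h.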

Candida albicans [8] = test: Antimicrobial activity against Candida albicans assessed as inhibition of microbial growth up to 100 ug/mL incubated at 31 degC for 72 hrs; format: functional, organism-based; how it was run: as §2
Aspergillus niger [9] = test: Antimicrobial activity against Aspergillus niger assessed as inhibition of microbial growth incubated up to 100 ug/mL at 31 degC for 72 hrs; format: functional, organism-based; how it was run: as §2
[10] = Antioxidative activity assessed as DPPH radical scavenging activity; format: physicochemical
[11] = system: Fusarium oxysporum f. sp. vasinfectum; test: Antimicrobial activity against Fusarium vasinfectum assessed as inhibition of microbial growth up to 100 ug/mL incubated at 31 degC for 72 hrs; format: functional, organism-based; how it was run: as §2
Aspergillus niger [12] = test: Antimicrobial activity against Aspergillus niger assessed as inhibition of microbial growth incubated up to 200 ug/mL at 31 degC for 72 hrs; format: functional, organism-based; how it was run: as §3
Fusarium graminearum [13] = test: Antimicrobial activity against Fusarium graminearum assessed as inhibition of microbial growth up to 200 ug/mL incubated at 31 degC for 72 hrs; format: functional, organism-based; how it was run: as §3
Candida albicans [14] = test: Antimicrobial activity against Candida albicans assessed as inhibition of microbial growth up to 200 ug/mL incubated at 31 degC for 72 hrs; format: functional, organism-based; how it was run: as §3
[15] = system: Fusarium oxysporum f. sp. vasinfectum; test: Antimicrobial activity against Fusarium vasinfectum assessed as inhibition of microbial growth up to 200 ug/mL incubated at 31 degC for 72 hrs; format: functional, organism-based; how it was run: as §3
Saccharomyces cerevisiae [16] = test: Antimicrobial activity against Saccharomyces cerevisiae assessed as inhibition of microbial growth up to 200 ug/mL incubated at 31 degC for 72 hrs; format: functional, organism-based; how it was run: as §3
[17] = Antioxidative activity assessed as DPPH radical scavenging activity at 89.9 uM; format: physicochemical
[18] = Antioxidative activity assessed as ABTS cation radical scavenging activity at 103.7 uM; format: physicochemical
[19] = Antioxidative activity assessed as superoxide anion radical scavenging activity at 88.3 uM; format: physicochemical
[20] = Antioxidative activity assessed as superoxide anion radical scavenging activity; format: physicochemical

With `CN1C(=O)C2=CC3(n4cc(C[C@@]56SSSS[C@@](CO)(C(=O)N5C)N(C)C6=O)c5ccccc54)c4ccccc4N[C@@H]3N2C(=O)C1CO` (some centres undefined) the MIC (Escherichia coli) was over 50 µg/mL, the “inhibition (INH)” value [1] was 14.8% and the “inhibition (INH)” value [2] was under 10%. For the same compound, the “inhibition (INH)” value [3] was under 20% and the MIC (Bacillus subtilis) was 25 µg/mL.

For `CC(C)=CCc1ccc2[nH]cc(C3=C(O)C(=O)C(O)(c4c[nH]c5ccc(CC=C(C)C)cc45)C(=O)C3=O)c2c1` (centres undefined), the “inhibition (INH)” value [4] was 30.4%, the IC50 [5] was 45.2 µM and the MIC (Escherichia coli) was over 50 µg/mL. The “growth inhibition (GI)” value (Saccharomyces cerevisiae [6]) was “inactive”, the “growth inhibition (GI)” value (Fusarium graminearum [7]) was “inactive” and the “growth inhibition (GI)” value (Candida albicans [8]) was “inactive”. The “growth inhibition (GI)” value (Aspergillus niger [9]) was “inactive”, the IC50 [10] was 144 µM and the “growth inhibition (GI)” value [11] was “inactive”. It also gave an MIC (Bacillus subtilis) of 50 µg/mL.

`O=C1O[C@H]([C@@H](O)CO)C(O)=C1O` [ASCORBIC ACID] showed an IC50 [5] of 0.01 µM and an IC50 [10] of 0.02 µM.

For `CN1C(=O)[C@]2(Cc3cn([C@]45C[C@@]67SS[C@@](CO)(C(=O)N6[C@H]4Nc4ccccc45)N(C)C7=O)c4ccccc34)SS[C@@]1(CO)C(=O)N2C` [CHETOMIN], the “growth inhibition (GI)” value (Aspergillus niger [12]) was “inactive”, the MIC (Escherichia coli) was over 50 µg/mL and the “growth inhibition (GI)” value (Fusarium graminearum [13]) was “inactive”. The “inhibition (INH)” value [1] was 18.1%, the “inhibition (INH)” value [2] was under 10% and the “growth inhibition (GI)” value (Candida albicans [14]) was “inactive”. The “growth inhibition (GI)” value [15] was “inactive”, the “inhibition (INH)” value [3] was under 20% and the MIC (Bacillus subtilis) was 0.78 µg/mL. For the same compound, the “growth inhibition (GI)” value (Saccharomyces cerevisiae [16]) was “inactive”.

For `CN1C(=O)[C@]2(Cc3cn([C@]45C[C@@]67SSS[C@@](CO)(C(=O)N6[C@H]4Nc4ccccc45)N(C)C7=O)c4ccccc34)SS[C@@]1(CO)C(=O)N2C` [CHETOSEMINUDIN A], the MIC (Escherichia coli) was over 50 µg/mL, the “inhibition (INH)” value [17] was under 10% and the “inhibition (INH)” value [18] was under 20%. For the same compound, the “inhibition (INH)” value [19] was 51.5% and the MIC (Bacillus subtilis) was 0.78 µg/mL.

In the case of `O=c1cc(-c2ccc(O)c(O)c2)oc2cc(O)cc(O)c12` [LUTEOLIN], the IC50 [20] is reported as 22.3 µM.

In the case of `COc1cccc(OC)c1C(=O)N[C@@H]1C(=O)N2[C@@H]1SC(C)(C)[C@@H]2C(=O)O` [METHICILLIN], the MIC (Bacillus subtilis) is reported as 0.78 µg/mL.
